ChEMBL document CHEMBL1773035, “SHAFTS: a hybrid approach for 3D molecular similarity calculation. 2. Prospective case study in the discovery of diverse p90 ribosomal S6 protein kinase 2 inhibitors to suppress cell migration” (J Med Chem, 2011)
Each block holds one compound with its values, some of them ahead of it. Active and inactive are the calls of the source. The rule behind the calls is not given here.

Columns and labels:
[1] = target: Platelet-derived growth factor receptor alpha (Homo sapiens) (UniProt P16234); assay: Inhibition of PDGFRalpha at 10 uM by ELISA based method
In short: (§1)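 Tyrosine kinase profiling by ELISA-based method, ATP at Km for each enzyme; percent inhibition at 10 μM, mean of at least two independent tests.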

MDA-MB-231 [2] = assay: Antimigratory activity against human MDA-MB-231 cells at 5 uM after 48 hrs by wound-healing assay; assay type: functional, cell-based
In short: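 MDA-MB-231 grown 24 h to confluence in six-well plates, monolayer scratched with a pipet tip, washed, then kept in serum-free DMEM with compound (0.5 and 5 μM) for 48 h; migration photographed by phase-contrast microscopy at 0 and 48 h.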

MCF7 [3] = assay: Antiproliferative activity against human MCF7 cells over expressing RSK2 at 100 uM after 48 hrs by MTT assay; assay type: functional; conditions: MCF7, 48 h
In short: (§2)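 Formazan dissolved in DMSO, absorbance read at 570 nm. Inhibition = (1 − A570 compound/A570 control)×100. Screening concentration 100 μM (control 10 μM). IC50 from curves, ≥3 independent tests, attempted when inhibition at 100 μM exceeded 40%.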

[4] = target: Fibroblast growth factor receptor 1 (Homo sapiens) (UniProt P11362); assay: Inhibition of FGFR1 at 10 uM by ELISA based method; in short: as §1
[5] = target: Tyrosine-protein kinase ABL1 (Homo sapiens) (UniProt P00519); assay: Inhibition of ABL at 10 uM by ELISA based method; in short: as §1
MDA-MB-231 [6] = assay: Antiproliferative activity against human MDA-MB-231 cells over expressing RSK2 after 48 hrs by MTT assay; assay type: functional, cell-based; conditions: MDA-MB-231, 48 h; in short: as §2
[7] = target: Mitogen-activated protein kinase 9 (Homo sapiens) (UniProt P45984); assay: Inhibition of JNK2 at 10 uM
In short: (§3)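 Serine/threonine kinase profiling by an outside contract service following manufacturer protocols, ATP at Km for each enzyme; percent inhibition at 10 μM.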

[8] = target: Ribosomal protein S6 kinase alpha-5 (Homo sapiens) (UniProt O75582); assay: Inhibition of MSK1 at 10 uM; in short: as §3
[9] = target: Glycogen synthase kinase-3 alpha (Homo sapiens) (UniProt P49840); assay: Inhibition of GSK3alpha at 10 uM; in short: as §3
HCT-116 [10] = assay: Antiproliferative activity against human HCT116 cells over expressing RSK2 at 100 uM after 48 hrs by MTT assay; assay type: functional; conditions: HCT-116, 48 h; in short: as §2
[11] = target: Proto-oncogene tyrosine-protein kinase Src (Homo sapiens) (UniProt P12931); assay: Inhibition of c-Src at 10 uM by ELISA based method; in short: as §1
[12] = target: Proto-oncogene tyrosine-protein kinase receptor Ret (Homo sapiens) (UniProt P07949); assay: Inhibition of RET at 10 uM by ELISA based method; in short: as §1
[13] = target: Vascular endothelial growth factor receptor 1 (Homo sapiens) (UniProt P17948); assay: Inhibition of Flt1 at 10 uM by ELISA based method; in short: as §1
[14] = target: Vascular endothelial growth factor receptor 2 (Homo sapiens) (UniProt P35968); assay: Inhibition of KDR at 10 uM by ELISA based method; in short: as §1
[15] = target: Serine/threonine-protein kinase pim-1 (Homo sapiens) (UniProt P11309); assay: Inhibition of PIM1 at 10 uM; in short: as §3
MCF7 [16] = assay: Antiproliferative activity against human MCF7 cells over expressing RSK2 after 48 hrs by MTT assay; assay type: functional, cell-based; conditions: MCF7, 48 h; in short: as §2
[17] = target: Ephrin type-A receptor 2 (Homo sapiens) (UniProt P29317); assay: Inhibition of EPHA2 at 10 uM by ELISA based method; in short: as §1
[18] = target: Mitogen-activated protein kinase 3 (Homo sapiens) (UniProt P27361); assay: Inhibition of ERK1 at 10 uM; in short: as §3
[19] = target: RAC-alpha serine/threonine-protein kinase (Homo sapiens) (UniProt P31749); assay: Inhibition of AKT1 at 10 uM; in short: as §3
[20] = target: Ribosomal protein S6 kinase beta-1 (Homo sapiens) (UniProt P23443); assay: Inhibition of p70S6K at 10 uM; in short: as §3
[21] = target: Epidermal growth factor receptor (Homo sapiens) (UniProt P00533); assay: Inhibition of EGFR at 10 uM by ELISA based method; in short: as §1
[22] = target: Protein kinase C alpha type (Homo sapiens) (UniProt P17252); assay: Inhibition of PKCalpha at 10 uM; in short: as §3
MDA-MB-231 [23] = assay: Antiproliferative activity against human MDA-MB-231 cells over expressing RSK2 at 100 uM after 48 hrs by MTT assay; assay type: functional; conditions: MDA-MB-231, 48 h; in short: as §2
[24] = target: Mitogen-activated protein kinase 14 (Homo sapiens) (UniProt Q16539); assay: Inhibition of p38alpha at 10 uM; in short: as §3
[25] = target: Platelet-derived growth factor receptor beta (Homo sapiens) (UniProt P09619); assay: Inhibition of PDGFRbeta at 10 uM by ELISA based method; in short: as §1
[26] = target: T1, Ribosomal protein S6 kinase alpha-3 (Homo sapiens, UniProt P51812); assay: Inhibition of RSK2 at 10 uM
In short: (§4)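 Recombinant RSK2 (20 ng) preincubated 20 min at room temperature with compound in HEPES pH 7.4 buffer (MgCl2, EGTA, Tween 20, BGG) with 25 μM S6 peptide; started with ATP (10 μM final), 60 min at room temperature. ADP Quest fluorescence read at ex 530/em 590 nm. IC50 from curves of ≥3 independent tests, measured when inhibition at 10 μM exceeded 30%.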

[27] = target: Mast/stem cell growth factor receptor Kit (Homo sapiens) (UniProt P10721); assay: Inhibition of c-Kit at 10 uM by ELISA based method; in short: as §1
HCT-116 [28] = assay: Antiproliferative activity against human HCT116 cells over expressing RSK2 after 48 hrs by MTT assay; assay type: functional, cell-based; conditions: HCT-116, 48 h; in short: as §2
[29] = target: T1, Ribosomal protein S6 kinase alpha-3; assay: Inhibition of RSK2 after 60 mins; in short: as §4
[30] = target: Ribosomal protein S6 kinase beta-1 (Homo sapiens) (UniProt P23443); assay: Inhibition of p70S6K at 1 uM
[31] = target: Mitogen-activated protein kinase 8 (Homo sapiens) (UniProt P45983); assay: Inhibition of JNK1 at 1 uM
[32] = target: Mitogen-activated protein kinase 1 (Homo sapiens) (UniProt P28482); assay: Inhibition of ERK2 at 1 uM
HCT-116 [33] = assay: Antiproliferative activity against human HCT116 cells over expressing RSK2 at 10 uM after 48 hrs by MTT assay; assay type: functional; conditions: HCT-116, 48 h
[34] = target: Ribosomal protein S6 kinase alpha-5 (Homo sapiens) (UniProt O75582); conditions: 1 uM
MCF7 [35] = assay: Antiproliferative activity against human MCF7 cells over expressing RSK2 at 10 uM after 48 hrs by MTT assay; assay type: functional; conditions: MCF7, 48 h
MDA-MB-231 [36] = assay: Antiproliferative activity against human MDA-MB-231 cells over expressing RSK2 at 10 uM after 48 hrs by MTT assay; assay type: functional; conditions: MDA-MB-231, 48 h
[37] = target: 3-phosphoinositide-dependent protein kinase 1 (Homo sapiens) (UniProt O15530); assay: Inhibition of PDK1 at 1 uM
[38] = target: Mitogen-activated protein kinase 14 (Homo sapiens) (UniProt Q16539); assay: Inhibition of p38alpha at 1 uM
[39] = target: Protein kinase C alpha type (Homo sapiens) (UniProt P17252); assay: Inhibition of PKCalpha at 1 uM
[40] = target: T1, Ribosomal protein S6 kinase alpha-3; conditions: 1 uM

T1 sequence (P51812 whole entry): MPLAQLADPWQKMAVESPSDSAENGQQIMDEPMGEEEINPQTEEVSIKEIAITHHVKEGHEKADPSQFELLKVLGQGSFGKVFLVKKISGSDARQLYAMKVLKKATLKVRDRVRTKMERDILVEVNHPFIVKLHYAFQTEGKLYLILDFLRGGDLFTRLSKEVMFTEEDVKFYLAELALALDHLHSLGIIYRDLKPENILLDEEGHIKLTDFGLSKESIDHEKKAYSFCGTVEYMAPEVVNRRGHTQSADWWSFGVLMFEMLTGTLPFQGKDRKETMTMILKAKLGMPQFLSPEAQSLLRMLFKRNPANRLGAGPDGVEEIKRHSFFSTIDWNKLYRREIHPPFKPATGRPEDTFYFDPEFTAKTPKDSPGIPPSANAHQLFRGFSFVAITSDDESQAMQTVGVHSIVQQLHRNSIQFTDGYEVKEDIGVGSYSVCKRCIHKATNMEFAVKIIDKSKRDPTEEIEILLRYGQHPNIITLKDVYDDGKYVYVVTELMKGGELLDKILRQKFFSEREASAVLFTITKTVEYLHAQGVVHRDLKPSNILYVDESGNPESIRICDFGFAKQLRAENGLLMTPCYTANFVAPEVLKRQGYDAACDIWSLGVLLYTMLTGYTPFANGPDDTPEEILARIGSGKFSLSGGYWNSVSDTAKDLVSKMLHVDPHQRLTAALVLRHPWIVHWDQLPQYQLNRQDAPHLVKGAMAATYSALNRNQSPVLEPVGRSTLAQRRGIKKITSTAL
Sequence of Proto-oncogene tyrosine-protein kinase receptor Ret (Homo sapiens) (P07949 whole entry): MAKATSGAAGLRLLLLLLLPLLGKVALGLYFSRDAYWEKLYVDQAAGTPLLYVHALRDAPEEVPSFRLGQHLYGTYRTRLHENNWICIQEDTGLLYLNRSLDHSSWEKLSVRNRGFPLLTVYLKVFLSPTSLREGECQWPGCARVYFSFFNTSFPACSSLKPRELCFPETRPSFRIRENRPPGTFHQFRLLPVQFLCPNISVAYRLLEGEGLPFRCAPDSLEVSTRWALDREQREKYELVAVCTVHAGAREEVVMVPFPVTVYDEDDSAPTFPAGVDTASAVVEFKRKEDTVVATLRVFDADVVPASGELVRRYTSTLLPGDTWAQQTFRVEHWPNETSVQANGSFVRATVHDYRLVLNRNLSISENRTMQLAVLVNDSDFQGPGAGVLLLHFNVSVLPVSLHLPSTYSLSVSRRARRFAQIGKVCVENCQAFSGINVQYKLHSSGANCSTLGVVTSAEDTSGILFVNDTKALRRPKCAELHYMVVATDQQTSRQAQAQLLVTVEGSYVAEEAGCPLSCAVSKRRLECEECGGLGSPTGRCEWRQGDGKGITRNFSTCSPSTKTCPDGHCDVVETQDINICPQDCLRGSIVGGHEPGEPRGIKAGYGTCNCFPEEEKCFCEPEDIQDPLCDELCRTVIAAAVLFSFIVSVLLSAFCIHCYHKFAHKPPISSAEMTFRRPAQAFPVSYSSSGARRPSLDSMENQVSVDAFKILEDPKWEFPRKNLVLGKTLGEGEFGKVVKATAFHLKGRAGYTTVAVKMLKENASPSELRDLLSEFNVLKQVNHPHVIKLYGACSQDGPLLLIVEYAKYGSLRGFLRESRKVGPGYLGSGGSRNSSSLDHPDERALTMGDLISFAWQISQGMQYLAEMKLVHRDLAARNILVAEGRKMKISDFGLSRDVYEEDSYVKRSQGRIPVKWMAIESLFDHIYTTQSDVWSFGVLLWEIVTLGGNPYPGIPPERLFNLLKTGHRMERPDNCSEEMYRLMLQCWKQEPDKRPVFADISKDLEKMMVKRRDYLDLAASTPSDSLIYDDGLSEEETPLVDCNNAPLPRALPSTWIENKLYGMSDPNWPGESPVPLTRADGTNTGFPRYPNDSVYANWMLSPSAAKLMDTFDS
Sequence of Mast/stem cell growth factor receptor Kit (Homo sapiens) (P10721 whole entry): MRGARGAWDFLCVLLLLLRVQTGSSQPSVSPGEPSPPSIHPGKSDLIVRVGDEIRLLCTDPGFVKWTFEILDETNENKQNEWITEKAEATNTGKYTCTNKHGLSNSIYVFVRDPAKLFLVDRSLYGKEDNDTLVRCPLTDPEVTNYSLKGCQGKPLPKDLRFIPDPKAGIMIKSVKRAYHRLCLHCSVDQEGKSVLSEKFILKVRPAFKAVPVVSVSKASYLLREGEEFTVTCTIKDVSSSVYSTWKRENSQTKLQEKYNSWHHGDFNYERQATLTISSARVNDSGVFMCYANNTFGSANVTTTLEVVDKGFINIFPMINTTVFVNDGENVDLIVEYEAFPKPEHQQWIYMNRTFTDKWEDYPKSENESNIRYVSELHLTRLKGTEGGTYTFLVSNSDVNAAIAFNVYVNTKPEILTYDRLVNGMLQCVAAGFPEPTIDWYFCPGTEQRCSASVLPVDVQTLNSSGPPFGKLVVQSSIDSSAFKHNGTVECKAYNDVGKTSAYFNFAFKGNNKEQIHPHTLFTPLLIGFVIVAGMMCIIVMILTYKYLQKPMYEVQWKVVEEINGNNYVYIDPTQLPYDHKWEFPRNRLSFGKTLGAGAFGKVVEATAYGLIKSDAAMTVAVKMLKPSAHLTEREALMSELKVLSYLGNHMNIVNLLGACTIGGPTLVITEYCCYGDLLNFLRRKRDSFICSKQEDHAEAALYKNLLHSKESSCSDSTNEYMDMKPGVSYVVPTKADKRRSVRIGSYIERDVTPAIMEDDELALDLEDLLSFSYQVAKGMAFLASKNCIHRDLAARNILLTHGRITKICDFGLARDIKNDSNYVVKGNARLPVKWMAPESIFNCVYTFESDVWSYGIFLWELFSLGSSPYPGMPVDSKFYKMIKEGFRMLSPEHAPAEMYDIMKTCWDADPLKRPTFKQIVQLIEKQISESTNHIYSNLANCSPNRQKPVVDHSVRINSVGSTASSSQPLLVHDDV
Sequence of Vascular endothelial growth factor receptor 1 (Homo sapiens) (P17948 whole entry): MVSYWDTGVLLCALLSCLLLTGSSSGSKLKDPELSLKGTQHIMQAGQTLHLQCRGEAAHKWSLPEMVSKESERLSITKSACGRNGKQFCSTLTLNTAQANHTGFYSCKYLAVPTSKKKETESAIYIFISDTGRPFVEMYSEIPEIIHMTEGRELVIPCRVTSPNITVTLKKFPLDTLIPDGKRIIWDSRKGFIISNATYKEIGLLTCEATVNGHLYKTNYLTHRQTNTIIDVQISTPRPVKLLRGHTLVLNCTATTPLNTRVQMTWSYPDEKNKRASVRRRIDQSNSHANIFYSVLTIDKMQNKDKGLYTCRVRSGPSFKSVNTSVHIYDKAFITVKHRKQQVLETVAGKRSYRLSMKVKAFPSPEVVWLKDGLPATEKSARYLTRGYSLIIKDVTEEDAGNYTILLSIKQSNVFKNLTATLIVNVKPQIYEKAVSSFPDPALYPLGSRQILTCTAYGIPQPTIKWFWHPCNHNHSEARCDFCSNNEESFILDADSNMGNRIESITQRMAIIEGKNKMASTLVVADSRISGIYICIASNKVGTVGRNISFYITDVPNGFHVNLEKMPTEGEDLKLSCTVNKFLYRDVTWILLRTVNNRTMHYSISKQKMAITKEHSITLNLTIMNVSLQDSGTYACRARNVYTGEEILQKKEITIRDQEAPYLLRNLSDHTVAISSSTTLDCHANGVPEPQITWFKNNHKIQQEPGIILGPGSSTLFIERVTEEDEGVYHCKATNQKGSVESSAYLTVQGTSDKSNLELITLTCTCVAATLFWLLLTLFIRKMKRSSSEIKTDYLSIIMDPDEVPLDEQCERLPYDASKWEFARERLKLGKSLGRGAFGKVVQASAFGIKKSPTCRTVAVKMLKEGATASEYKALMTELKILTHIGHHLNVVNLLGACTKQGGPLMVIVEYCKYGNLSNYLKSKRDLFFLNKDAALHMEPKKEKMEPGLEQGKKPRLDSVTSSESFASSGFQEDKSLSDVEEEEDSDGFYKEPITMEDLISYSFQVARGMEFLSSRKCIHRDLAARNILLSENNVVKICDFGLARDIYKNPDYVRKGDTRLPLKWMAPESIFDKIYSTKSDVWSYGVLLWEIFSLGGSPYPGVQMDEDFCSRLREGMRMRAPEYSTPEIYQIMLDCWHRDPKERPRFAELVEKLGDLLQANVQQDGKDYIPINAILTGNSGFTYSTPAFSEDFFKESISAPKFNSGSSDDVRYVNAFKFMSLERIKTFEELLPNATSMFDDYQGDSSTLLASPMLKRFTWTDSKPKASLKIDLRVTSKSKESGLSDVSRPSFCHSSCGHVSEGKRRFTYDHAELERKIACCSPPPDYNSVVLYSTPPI

SMILES: O=C(NNc1ccc(C(F)(F)F)cn1)c1ccccc1Cl
IC50 [29]: 13.2 µM

SMILES: O=C(Nc1ccccc1O)c1cnns1
inhibition at 100 µM (MCF7 [3]): 32.7%
IC50 (MDA-MB-231 [6]): > 100 µM
inhibition at 100 µM (HCT-116 [10]): 43.2%
inhibition at 100 µM (MDA-MB-231 [23]): 46.5%
IC50 (HCT-116 [28]): > 100 µM
IC50 [29]: 3.03 µM

SMILES: Cc1c(O)ccc(/N=N/c2ccc(S(=O)(=O)O)cc2)c1C
IC50 [29]: 15.1 µM

SMILES: O=C(O)c1ccc(/N=N/c2ccc(O)c3ncccc23)cc1
inhibition at 100 µM (MCF7 [3]): 36.7%
inhibition at 100 µM (HCT-116 [10]): 28.4%
inhibition at 100 µM (MDA-MB-231 [23]): 22.2%
IC50 [29]: 3.47 µM

SMILES: Cc1ccc2nc(-c3cc(N)cc(C)c3O)oc2c1
inhibition at 100 µM (MCF7 [3]): 45.1%
IC50 (MDA-MB-231 [6]): > 100 µM
inhibition at 100 µM (HCT-116 [10]): 44.2%
IC50 (MCF7 [16]): > 100 µM
inhibition at 100 µM (MDA-MB-231 [23]): 54.7%
IC50 (HCT-116 [28]): > 100 µM
IC50 [29]: 1.38 µM

The next lines start with results.

inhibition [1]: 1.4%
inhibition [4]: 15.5%
inhibition [5]: 7.4%
IC50 (MDA-MB-231 [6]): 16.1 µM
inhibition [7]: -1.4%
inhibition [8]: 3.1%
inhibition [9]: 3.5%
inhibition [11]: 8.2%
inhibition [12]: 0.6%
inhibition [13]: 12.5%
inhibition [14]: 21.9%
inhibition [15]: 86.8%
IC50 (MCF7 [16]): 25.5 µM
inhibition [17]: 24%
inhibition [18]: -4.4%
inhibition [19]: -2.5%
inhibition [20]: 6.2%
inhibition [21]: 44.9%
inhibition [22]: -0.4%
inhibition [24]: 2.7%
inhibition [25]: 62.8%
inhibition [26]: 95.5%
inhibition [27]: 11.5%
IC50 (HCT-116 [28]): 30.2 µM
SMILES: Cc1c(N)ccc2[nH]c(-c3ccc(N)cc3)nc12
Activity (MDA-MB-231 [2]): Active
inhibition at 100 µM (MCF7 [3]): 98.3%
inhibition at 100 µM (HCT-116 [10]): 89.6%
inhibition at 100 µM (MDA-MB-231 [23]): 89.2%

IC50 [29]: 1.06 µM
SMILES: Cc1cc(N)cc2[nH]c(-c3ccccc3)nc12
inhibition at 100 µM (MCF7 [3]): 21.3%
inhibition at 100 µM (HCT-116 [10]): 32.6%
inhibition at 100 µM (MDA-MB-231 [23]): 45.8%

IC50 [29]: 0.95 µM
SMILES: O=C1c2ccccc2C(=O)N1CNc1ccc(N2CCOCC2)cc1
inhibition at 100 µM (MCF7 [3]): 31.2%
inhibition at 100 µM (HCT-116 [10]): 13.2%
inhibition at 100 µM (MDA-MB-231 [23]): 6.89%

inhibition [1]: 32.6%
inhibition [30]: 94%
inhibition [4]: 61.2%
inhibition [5]: 37.9%
IC50 (MDA-MB-231 [6]): 1.77 µM
inhibition [31]: 5%
inhibition [32]: 3%
inhibition [11]: 37.4%
inhibition [12]: 71.8%
inhibition [34]: 98%
inhibition [13]: 73.2%
inhibition [14]: 74.4%
IC50 (MCF7 [16]): 1.96 µM
inhibition [17]: 70.7%
inhibition [37]: 16%
inhibition [38]: 16%
inhibition [21]: 36.6%
inhibition [39]: 97%
inhibition [25]: 32.4%
inhibition [40]: 98%
inhibition [27]: 58%
IC50 (HCT-116 [28]): 0.84 µM
IC50 [29]: 0.01 µM
SMILES: Cn1cc(C2=C(c3cn(CCCSC(=N)N)c4ccccc34)C(=O)NC2=O)c2ccccc21 [BISINDOLYLMALEIMIDE IX]
inhibition at 10 µM (HCT-116 [33]): 95.2%
inhibition at 10 µM (MCF7 [35]): 95.3%
inhibition at 10 µM (MDA-MB-231 [36]): 97.1%
